Data published in ChEMBL document CHEMBL1137782, “Identification of peptide substrate and small molecule inhibitors of testis-specific serine/threonine kinase1 (TSSK1) by the developed assays” (J Med Chem, 2009).

T1: Testis-specific serine/threonine-protein kinase 1 (Homo sapiens) (UniProt Q9BXA7)
T1 sequence (whole entry): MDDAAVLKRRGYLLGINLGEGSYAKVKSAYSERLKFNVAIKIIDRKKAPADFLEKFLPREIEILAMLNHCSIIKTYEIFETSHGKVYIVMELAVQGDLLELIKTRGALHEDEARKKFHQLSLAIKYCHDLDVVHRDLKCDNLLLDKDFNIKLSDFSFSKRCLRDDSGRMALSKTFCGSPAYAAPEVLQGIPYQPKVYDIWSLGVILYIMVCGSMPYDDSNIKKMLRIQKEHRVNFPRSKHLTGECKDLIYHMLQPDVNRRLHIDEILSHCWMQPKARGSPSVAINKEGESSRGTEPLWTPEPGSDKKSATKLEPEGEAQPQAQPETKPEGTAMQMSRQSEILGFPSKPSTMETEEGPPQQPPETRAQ

T2: Testis-specific serine/threonine-protein kinase 1 (Homo sapiens, UniProt Q9BXA7)
T2 sequence (Q9BXA7 whole entry): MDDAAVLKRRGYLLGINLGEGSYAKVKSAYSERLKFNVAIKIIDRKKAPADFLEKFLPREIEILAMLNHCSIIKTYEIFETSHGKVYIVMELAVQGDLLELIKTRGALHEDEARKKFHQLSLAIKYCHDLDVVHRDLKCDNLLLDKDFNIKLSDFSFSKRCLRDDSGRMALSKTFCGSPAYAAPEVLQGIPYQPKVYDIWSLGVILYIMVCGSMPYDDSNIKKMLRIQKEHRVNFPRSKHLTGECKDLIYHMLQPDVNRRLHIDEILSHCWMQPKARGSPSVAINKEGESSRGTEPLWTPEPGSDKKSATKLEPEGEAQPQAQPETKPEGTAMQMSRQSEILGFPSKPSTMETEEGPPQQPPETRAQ


How the values were obtained:
[1] = target: T1, Testis-specific serine/threonine-protein kinase 1 (Homo sapiens); test: Inhibition of TSSK1-catalyzed phosphorylation of AALVRQMSVAFFFK substrate at 20 uM by luminescent kinase assay
Procedure, shortened: (§1)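 Luminescent Kinase-Glo read-out of ATP left after reaction. Buffer 40 mM Tris-HCl, 20 mM MgCl2, 0.1 mg/mL BSA, 2 mM DTT. Final 0.5 μg/well TSSK1, 10 μM Pep8 peptide, 1.5 μM ATP. Incubated 2 h at 37 °C, then an equal volume of Kinase-Glo added for 10 min at room temperature before luminescence (RLU) reading. Controls lacked peptide or lacked TSSK1; staurosporine 100 μM as positive control.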

[2] = target: T2, Testis-specific serine/threonine-protein kinase 1; test: Inhibition of TSSK1-catalyzed phosphorylation of AALVRQMSVAFFFK substrate by LC-MS based HTP assay in presence of Pep8-(O2)
Procedure, shortened: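 TSSK1 reaction at final 75 ng/well enzyme, 10 μM Pep8, 25 μM ATP in Tris-HCl/MgCl2/BSA/DTT buffer, 90 min at 37 °C. Acetonitrile quench carried 7 μM sulfone internal standard Pep8-P(O2). After 15000g spin, C18 HPLC-MS analysis. Pep8-P concentration calculated from its peak area relative to the internal standard using a normalization factor, and IC50 derived from that.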

[3] = target: T2, Testis-specific serine/threonine-protein kinase 1; test: Inhibition of TSSK1-catalyzed phosphorylation of AALVRQMSVAFFFK substrate by luminescent kinase assay; procedure, shortened: as §1
[4] = target: T2, Testis-specific serine/threonine-protein kinase 1; test: Inhibition of TSSK1-catalyzed phosphorylation of AALVRQMSVAFFFK substrate by LC-MS based HTP assay in absence of Pep8-(O2)
Procedure, shortened: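 End-point LC-MS read-out of phosphorylated Pep8 (Pep8-P). Reaction in 40 mM Tris-HCl, 20 mM MgCl2, 0.1 mg/mL BSA, 2 mM DTT with final 75 ng/well TSSK1, 10 μM Pep8, 25 μM ATP, run 90 min at 37 °C. Quenched with acetonitrile, spun 15000g 10 min, then analysed by C18 HPLC-MS using formic acid/acetonitrile gradient. IC50 taken from Pep8-P peak area with no internal standard.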

[5] = substrate: CSCC[C@H](NC(=O)[C@H](CCC(N)=O)NC(=O)[C@H](CCCNC(=N)N)NC(=O)[C@@H](NC(=O)[C@H](CC(C)C)NC(=O)[C@H](C)NC(=O)[C@H](C)N)C(C)C)C(=O)N[C@@H](CO)C(=O)N[C@H](C(=O)N[C@@H](C)C(=O)N[C@@H](Cc1ccccc1)C(=O)N[C@@H](Cc1ccccc1)C(=O)N[C@@H](Cc1ccccc1)C(=O)N[C@@H](CCCCN)C(=O)O)C(C)C; test: (§2) Activity at TSSK1 by Michaelis-Menten plot
Procedure, shortened: (§3)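 Enzyme time courses quantified phosphorylated Pep8 by LC-MS. ATP was varied 3.13–200 μM with Pep8 at 30 μM, or Pep8 0–40 μM with ATP at 200 μM. Reactions were quenched with acetonitrile containing 7 μM sulfone internal standard. Initial velocities were taken in duplicate and fitted to Michaelis-Menten by nonlinear least squares.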

[6] = substrate: Nc1ncnc2c1ncn2[C@@H]1O[C@H](COP(=O)(O)OP(=O)(O)OP(=O)(O)O)[C@@H](O)[C@H]1O; test: as §2; procedure, shortened: as §3

Molecule	inhibition [1] [%]	IC50 [2] [µM]	further results
CCc1cc(=O)oc2cc3c(c(O)c12)C(=O)CC(C)O3 (stereo not drawn)	> 40		
CC(C)C[C@H](CC(=O)N[C@H](CCC(N)=O)C(=O)O)NC(=O)c1cc(Cl)ccc1N	> 40		
CC(=O)Nc1ccc(-c2nc3cc4[nH]c(=O)c(C)nc4cc3n2CCCc2ccccc2)cc1		98	
O=C(c1ccc(-c2ccc(C(=O)C(O)O)cc2)cc1)C(O)O	> 40		IC50 [3]: 43.2 µM
CCCc1c(Cl)c(=O)oc2cc(O)cc(O)c12	> 40		
CCCc1cc(=O)oc2cc3c(c(O)c12)C(=O)CC(C)O3 (stereo not drawn)	> 40		IC50 [3]: 38.7 µM
CCCCCCCn1c(-c2ccc(O)c(O)c2)nc2cc3[nH]c(=O)c(C(C)C)nc3cc21		72	
Cc1c(Cc2ccccc2)c(=O)oc2cc(O)cc(O)c12	> 40		
O=C(c1ccc(-c2ccc(C(=O)C(O)S(=O)(=O)O)cc2)cc1)C(O)S(=O)(=O)O (stereo not drawn)		19.1	IC50 [3]: 24.8 µM; IC50 [4]: 14.4 µM
CC(C)c1nc2cc3c(cc2[nH]c1=O)nc(-c1ccc(C(=O)O)cc1)n3CCCc1ccccc1		38	
C=CC(=O)Oc1cc(O)c2c(CCC)cc(=O)oc2c1	> 40		
O=c1oc2cc(O)cc(O)c2c2c1CCCC2	> 40		
Testis-specific serine/threonine-protein kinase 1 (Homo sapiens), Q9BXA7 (protein) MDDAAVLKRRGYLLGINLGEGSYAKVKSAYSERLKFNVAIKIIDRKKAPADFLEKFLPREIEILAMLNHCSIIKTYEIFETSHGKVYIVMELAVQGDLLELIKTRGALHEDEARKKFHQLSLAIKYCHDLDVVHRDLKCDNLLLDKDFNIKLSDFSFSKRCLRDDSGRMALSKTFCGSPAYAAPEVLQGIPYQPKVYDIWSLGVILYIMVCGSMPYDDSNIKKMLRIQKEHRVNFPRSKHLTGECKDLIYHMLQPDVNRRLHIDEILSHCWMQPKARGSPSVAINKEGESSRGTEPLWTPEPGSDKKSATKLEPEGEAQPQAQPETKPEGTAMQMSRQSEILGFPSKPSTMETEEGPPQQPPETRAQ			Km [5]: 25.2 µM; Km [6]: 50.5 µM
